Assay results reported in ChEMBL document CHEMBL3616442, “Unconventional Knoevenagel-type indoles: Synthesis and cell-based studies for the identification of pro-apoptotic agents” (Eur J Med Chem, 2015).

Key:
MT4 = experiment: Antiproliferative activity against human MT4 cells after 96 hrs by MTT assay; type: functional, cell-based; conditions: MT4, 96 h
Method in brief: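 Exponentially growing MT-4 cells (CD4+ human T-cells carrying integrated HTLV-1 genome), seeded at 1×10^5 cells/mL in RPMI-1640 with 10% FCS and antibiotics. Serial dilutions of compound (DMSO stock 100 mM, diluted in medium), 37 °C, 5% CO₂, 96 h. Viability read by MTT. 50% inhibition versus untreated controls by linear regression. Mean ± SD of three independent determinations.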

[1] = Growth inhibition of human MOLT4 cells after 48 hrs by sulforhodamine B assay; type: functional; conditions: MOLT-4, 48 h
Method in brief: (§1)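 NCI 60-cell-line screen. Compounds tested at five 10-fold dilutions from 10^-4 to 10^-8 M. Cells exposed for the last 48 h of a 72 h incubation, growth estimated by sulforhodamine B protein assay. GI50 is the concentration giving 50% growth inhibition. Values beyond the tested range are expressed as greater or lesser than the extreme concentration.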

[2] = Growth inhibition of human RPMI8226 cells after 48 hrs by sulforhodamine B assay; type: functional; conditions: RPMI-8226, 48 h
SR = experiment: Growth inhibition of human SR cells after 48 hrs by sulforhodamine B assay; type: functional
A549 = experiment: Growth inhibition of human A549 cells after 48 hrs by sulforhodamine B assay; type: functional; conditions: A549, 48 h; method in brief: as §1
[3] = Growth inhibition of human EKVX cells after 48 hrs by sulforhodamine B assay; type: functional; method in brief: as §1
HOP-62 = experiment: Growth inhibition of human HOP62 cells after 48 hrs by sulforhodamine B assay; type: functional; conditions: HOP-62, 48 h; method in brief: as §1
[4] = Growth inhibition of human HOP92 cells after 48 hrs by sulforhodamine B assay; type: functional; conditions: HOP-92, 48 h; method in brief: as §1
NCI-H226 = experiment: Growth inhibition of human NCI-H226 cells after 48 hrs by sulforhodamine B assay; type: functional; conditions: NCI-H226, 48 h; method in brief: as §1
NCI-H23 = experiment: Growth inhibition of human NCI-H23 cells after 48 hrs by sulforhodamine B assay; type: functional; conditions: NCI-H23, 48 h; method in brief: as §1
NCI-H322M = experiment: Growth inhibition of human NCI-H322M cells after 48 hrs by sulforhodamine B assay; type: functional; method in brief: as §1
NCI-H460 = experiment: Growth inhibition of human NCI-H460 cells after 48 hrs by sulforhodamine B assay; type: functional; conditions: NCI-H460, 48 h; method in brief: as §1
NCI-H522 = experiment: Growth inhibition of human NCI-H522 cells after 48 hrs by sulforhodamine B assay; type: functional; conditions: NCI-H522, 48 h; method in brief: as §1
[5] = Growth inhibition of human COLO205 cells after 48 hrs by sulforhodamine B assay; type: functional; conditions: COLO 205, 48 h; method in brief: as §1
[6] = Growth inhibition of human HCC2998 cells after 48 hrs by sulforhodamine B assay; type: functional; conditions: HCC 2998, 48 h; method in brief: as §1
HCT-116 = experiment: Growth inhibition of human HCT116 cells after 48 hrs by sulforhodamine B assay; type: functional; conditions: HCT-116, 48 h; method in brief: as §1
HCT-15 = experiment: Growth inhibition of human HCT15 cells after 48 hrs by sulforhodamine B assay; type: functional; conditions: HCT-15, 48 h; method in brief: as §1
HT-29 = experiment: Growth inhibition of human HT-29 cells after 48 hrs by sulforhodamine B assay; type: functional; conditions: HT-29, 48 h; method in brief: as §1
KM12 = experiment: Growth inhibition of human KM12 cells after 48 hrs by sulforhodamine B assay; type: functional; conditions: KM12, 48 h; method in brief: as §1
SW-620 = experiment: Growth inhibition of human SW620 cells after 48 hrs by sulforhodamine B assay; type: functional; conditions: SW-620, 48 h
SF-268 = experiment: Growth inhibition of human SF268 cells after 48 hrs by sulforhodamine B assay; type: functional; conditions: SF-268, 48 h
[7] = Growth inhibition of human SF295 cells after 48 hrs by sulforhodamine B assay; type: functional; conditions: SF-295, 48 h
[8] = Growth inhibition of human SF539 cells after 48 hrs by sulforhodamine B assay; type: functional; conditions: SF-539, 48 h
SNB-19 = experiment: Growth inhibition of human SNB19 cells after 48 hrs by sulforhodamine B assay; type: functional; conditions: SNB-19, 48 h
SNB-75 = experiment: Growth inhibition of human SNB75 cells after 48 hrs by sulforhodamine B assay; type: functional; conditions: SNB-75, 48 h
U-251 = experiment: Growth inhibition of human U251 cells after 48 hrs by sulforhodamine B assay; type: functional; conditions: U-251, 48 h
[9] = Growth inhibition of human LOXIMVI cells after 48 hrs by sulforhodamine B assay; type: functional; conditions: LOX IMVI; method in brief: as §1
Malme-3M = experiment: Growth inhibition of human MALME-3M cells after 48 hrs by sulforhodamine B assay; type: functional; method in brief: as §1
M14 = experiment: Growth inhibition of human M14 cells after 48 hrs by sulforhodamine B assay; type: functional; conditions: M14, 48 h; method in brief: as §1
MDA-MB-435 = experiment: Growth inhibition of human MDA-MB-435 cells after 48 hrs by sulforhodamine B assay; type: functional; conditions: MDA-MB-435, 48 h; method in brief: as §1
SK-MEL-2 = experiment: Growth inhibition of human SK-MEL-2 cells after 48 hrs by sulforhodamine B assay; type: functional; conditions: SK-MEL-2, 48 h
SK-MEL-28 = experiment: Growth inhibition of human SK-MEL-28 cells after 48 hrs by sulforhodamine B assay; type: functional; conditions: SK-MEL-28, 48 h
UACC-257 = experiment: Growth inhibition of human UACC257 cells after 48 hrs by sulforhodamine B assay; type: functional; conditions: UACC-257, 48 h
UACC-62 = experiment: Growth inhibition of human UACC62 cells after 48 hrs by sulforhodamine B assay; type: functional; conditions: UACC-62, 48 h
IGROV-1 = experiment: Growth inhibition of human IGROV1 cells after 48 hrs by sulforhodamine B assay; type: functional; conditions: IGROV-1, 48 h; method in brief: as §1
OVCAR-3 = experiment: Growth inhibition of human OVCAR3 cells after 48 hrs by sulforhodamine B assay; type: functional; conditions: OVCAR-3, 48 h; method in brief: as §1
OVCAR-4 = experiment: Growth inhibition of human OVCAR4 cells after 48 hrs by sulforhodamine B assay; type: functional; conditions: OVCAR-4, 48 h; method in brief: as §1
OVCAR-5 = experiment: Growth inhibition of human OVCAR5 cells after 48 hrs by sulforhodamine B assay; type: functional; conditions: OVCAR-5, 48 h
OVCAR-8 = experiment: Growth inhibition of human OVCAR8 cells after 48 hrs by sulforhodamine B assay; type: functional; conditions: OVCAR-8, 48 h
[10] = Growth inhibition of human NCI-ADR-RES cells after 48 hrs by sulforhodamine B assay; type: functional; method in brief: as §1
SK-OV-3 = experiment: Growth inhibition of human SKOV3 cells after 48 hrs by sulforhodamine B assay; type: functional; conditions: SK-OV-3, 48 h
786-0 = experiment: Growth inhibition of human 786-0 cells after 48 hrs by sulforhodamine B assay; type: functional; conditions: 786-0, 48 h; method in brief: as §1
A498 = experiment: Growth inhibition of human A498 cells after 48 hrs by sulforhodamine B assay; type: functional; conditions: A498, 48 h; method in brief: as §1
ACHN = experiment: Growth inhibition of human ACHN cells after 48 hrs by sulforhodamine B assay; type: functional; method in brief: as §1
CAKI-1 = experiment: Growth inhibition of human CAKI-1 cells after 48 hrs by sulforhodamine B assay; type: functional; conditions: CAKI-1, 48 h; method in brief: as §1
[11] = Growth inhibition of human RXF393 cells after 48 hrs by sulforhodamine B assay; type: functional; conditions: RXF 393, 48 h
SN12C = experiment: Growth inhibition of human SN12C cells after 48 hrs by sulforhodamine B assay; type: functional
TK-10 = experiment: Growth inhibition of human TK10 cells after 48 hrs by sulforhodamine B assay; type: functional; conditions: TK-10, 48 h
UO-31 = experiment: Growth inhibition of human UO31 cells after 48 hrs by sulforhodamine B assay; type: functional; conditions: UO-31, 48 h
PC-3 = experiment: Growth inhibition of human PC3 cells after 48 hrs by sulforhodamine B assay; type: functional; conditions: PC-3, 48 h
DU-145 = experiment: Growth inhibition of human DU145 cells after 48 hrs by sulforhodamine B assay; type: functional; conditions: DU-145, 48 h; method in brief: as §1
MCF7 = experiment: Growth inhibition of human MCF7 cells after 48 hrs by sulforhodamine B assay; type: functional; conditions: MCF7, 48 h; method in brief: as §1
MDA-MB-231 = experiment: Growth inhibition of human MDA-MB-231 cells after 48 hrs by sulforhodamine B assay; type: functional; conditions: MDA-MB-231, 48 h; method in brief: as §1
[12] = Growth inhibition of human Hs 578T cells after 48 hrs by sulforhodamine B assay; type: functional; method in brief: as §1
[13] = Growth inhibition of human BT549 cells after 48 hrs by sulforhodamine B assay; type: functional; conditions: BT-549, 48 h; method in brief: as §1
T47D = experiment: Growth inhibition of human T47D cells after 48 hrs by sulforhodamine B assay; type: functional
MDA-MB-468 = experiment: Growth inhibition of human MDA-MB-468 cells after 48 hrs by sulforhodamine B assay; type: functional; conditions: MDA-MB-468, 48 h; method in brief: as §1

- GI50 (A549): 4.9 µM
- GI50 (NCI-H226): 4.3 µM
- GI50 (NCI-H23): 4.8 µM
- GI50 (NCI-H322M): 8.8 µM
- GI50 (NCI-H460): 3000 nM
- GI50 (NCI-H522): 3.2 µM
- GI50 (HCT-116): 3.8 µM
- GI50 (HCT-15): 3.1 µM
- GI50 (HT-29): 5.2 µM
- GI50 (SW-620): 5.2 µM
- GI50 (U-251): 3.4 µM
- GI50 (MDA-MB-435): 2900 nM
- GI50 (SK-MEL-2): 10.6 µM
- GI50 (SK-MEL-28): 5.8 µM
- GI50 (OVCAR-3): 2700 nM
- GI50 (OVCAR-4): 5.7 µM
- GI50 (OVCAR-5): 17.4 µM
- GI50 (OVCAR-8): 3.9 µM
- GI50 (SK-OV-3): 9.3 µM
- GI50 (786-0): 8.2 µM
- GI50 (ACHN): 5.5 µM
- GI50 (PC-3): 5.6 µM
- GI50 (DU-145): 2900 nM
- GI50 (MCF7): 2800 nM
- GI50 (MDA-MB-231): 2700 nM
- GI50 (T47D): 3.2 µM
- GI50 (MDA-MB-468): 6.3 µM
SMILES: COC(=O)/C(=C\c1c(C)[nH]c2ccccc12)S(=O)(=O)c1ccccc1
- EC50 (MT4): 31 µM
- GI50 [1]: 1900 nM
- GI50 [2]: 3.2 µM
- GI50 (SR): 1100 nM
- GI50 [3]: 5 µM
- GI50 (HOP-62): 7.7 µM
- GI50 [4]: 4.1 µM
- GI50 [5]: 7.5 µM
- GI50 [6]: 4.9 µM
- GI50 (KM12): 2400 nM
- GI50 (SF-268): 3.3 µM
- GI50 [7]: 3.1 µM
- GI50 [8]: 3.4 µM
- GI50 (SNB-19): 7.6 µM
- GI50 (SNB-75): 3.1 µM
- GI50 [9]: 2000 nM
- GI50 (Malme-3M): 7.3 µM
- GI50 (M14): 4.4 µM
- GI50 (UACC-257): 7 µM
- GI50 (UACC-62): 2800 nM
- GI50 (IGROV-1): 1500 nM
- GI50 [10]: 4.2 µM
- GI50 (A498): 5.5 µM
- GI50 (CAKI-1): 3.3 µM
- GI50 [11]: 3.6 µM
- GI50 (SN12C): 2600 nM
- GI50 (TK-10): 8.1 µM
- GI50 (UO-31): 4.4 µM
- GI50 [12]: 2900 nM
- GI50 [13]: 5.4 µM
